Active and inactive are the calls of the source. The rule behind the calls is not given here.
Legend:
Homo sapiens [1] = species: Homo sapiens; assay: Binding affinity to human 5'-fluorescein-tagged TAR RNA after 24 hrs by fluorescein-based bead assay
Procedure, shortened: (§1)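 TentaGel beads carrying peptide with a free N-terminus were blocked 3 h in SuperBlock (PBS, 0.05% Tween-20) and water-washed. About 10–12 beads were incubated with 15 μL of 1 μM 5′-fluorescein-labelled RNA in 10 mM HEPES for 24 h at 4 °C with shaking, repeated 4× with fresh RNA. Beads were water-washed and imaged by fluorescence microscopy. Peptide-free beads gave background.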

Homo sapiens [2] = species: Homo sapiens; assay: Binding affinity to human 5'-fluorescein-tagged 18s RNA after 24 hrs by fluorescein-based bead assay; procedure, shortened: as §1
Escherichia coli [3] = assay: Binding affinity to wild type Escherichia coli Qdot-labeled H69 RNA after 16 hrs by fluorescein-based bead assay
Procedure, shortened: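 1 nM fluorescein-H69 was pre-incubated 1 h with 1 nM anti-fluorescein Qdot 655, then with beads for 16 h at 4 °C. Beads were washed, and red and green per-bead pixel intensities (1–255 scale) quantified against no-peptide beads.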

Escherichia coli [4] = assay: Binding affinity to wild type Escherichia coli 5'-fluorescein-tagged H69 RNA after 24 hrs by fluorescein-based bead assay relative to control; procedure, shortened: as §1
[5] = Binding affinity to wild type Escherichia coli H69 RNA at 4- charge state at pH 5.2 after 30 mins by ESI-MS analysis; conditions: read-out: Kd(app)
Procedure, shortened: (§2)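 ESI-MS titration of free amidated peptide (0–120 μM) with 1–3 μM RNA (50 μL) in 150 mM ammonium acetate, pH 7.0 or 5.2, 25% 2-propanol. Summed peak areas of complexes (1:1, 1:2, Na+/K+ adducts) over free plus complexed RNA give fraction bound, either per charge state (4−, 5−) or all states. Apparent Kd comes from a quadratic fit, three independent experiments.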

Escherichia coli [6] = assay: Ratio of apparent Kd for wild type Escherichia coli H69-UUU RNA at 4- charge state at pH 5.2 to apparent Kd for wild type Escherichia coli H69-UUU RNA at 4- charge state at pH 7
Procedure, shortened: (§3)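 The ratio compares apparent Kd for the 4− charge-state 1:1 complex from ESI-MS titrations at pH 5.2 and pH 7.0. Conditions: 150 mM ammonium acetate, 25% 2-propanol, 1–3 μM RNA, 0–120 μM amidated peptide, quadratic fit.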

[7] = Binding affinity to Escherichia coli helix 31 at pH 7 after 30 mins by ESI-MS analysis; conditions: read-out: Kd(app); procedure, shortened: as §2
[8] = Binding affinity to Escherichia coli H69-2(pseudouridine)U RNA at 4- charge state at pH 7 after 30 mins by ESI-MS analysis; conditions: read-out: Kd(app); procedure, shortened: as §2
Escherichia coli [9] = assay: Selectivity ratio of apparent Kd for Escherichia coli H69-pseudouridineUpseudouridine RNA at 4- charge state at pH 7 to apparent Kd for wild type Escherichia coli H69 RNA at 4- charge state at pH 7
Escherichia coli [10] = assay: Selectivity ratio of apparent Kd for Escherichia coli H69-U2(pseudouridine) RNA at 4- charge state at pH 7 to apparent Kd for wild type Escherichia coli H69 RNA at 4- charge state at pH 7
Procedure, shortened: (§4)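 The ratio compares apparent Kd for each RNA with that for modified wild-type H69, both for 1:1 complexes from ESI-MS at pH 7.0. Conditions: 150 mM ammonium acetate, 25% 2-propanol, 1–3 μM RNA, 0–120 μM amidated peptide, fraction bound fitted by a quadratic equation.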

Escherichia coli [11] = assay: Selectivity ratio of apparent Kd for Escherichia coli H69-UUU RNA at 4- charge state at pH 7 to apparent Kd for wild type Escherichia coli H69 RNA at 4- charge state at pH 7; procedure, shortened: as §4
[12] = Binding affinity to Escherichia coli H69-U2(pseudouridine) RNA at 4- charge state at pH 7 after 30 mins by ESI-MS analysis; conditions: read-out: Kd(app); procedure, shortened: as §2
Escherichia coli [13] = assay: Ratio of apparent Kd for wild type Escherichia coli H69 RNA at 4- charge state at pH 5.2 to apparent Kd for wild type Escherichia coli H69 RNA at 4- charge state at pH 7; procedure, shortened: as §3
[14] = Binding affinity to Escherichia coli H69-pseudouridineUpseudouridine RNA at 4- charge state at pH 7 after 30 mins by ESI-MS analysis; conditions: read-out: Kd(app)
Procedure, shortened: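 ESI-MS on a tandem quadrupole instrument: 1–3 μM RNA with 0–120 μM amidated peptide in 150 mM ammonium acetate, pH 7.0, 25% 2-propanol. Summed peak areas of free RNA and 1:1 complex (with Na+/K+ adducts) at the 4− charge state were used to get the fraction bound. Apparent Kd came from a quadratic-equation non-linear fit. Three independent experiments were run.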

Escherichia coli [15] = assay: Selectivity ratio of apparent Kd for Escherichia coli helix 31 at pH 7 to apparent Kd for wild type Escherichia coli H69 RNA at pH 7; procedure, shortened: as §4
Escherichia coli [16] = assay: Selectivity ratio of apparent Kd for Escherichia coli A-site 16s rRNA at pH 7 to apparent Kd for wild type Escherichia coli H69 RNA at pH 7; procedure, shortened: as §4
Escherichia coli [17] = assay: Selectivity ratio of apparent Kd for Escherichia coli H69-2(pseudouridine)U RNA at 4- charge state at pH 7 to apparent Kd for wild type Escherichia coli H69 RNA at 4- charge state at pH 7; procedure, shortened: as §4
[18] = Binding affinity to human H69 RNA at pH 7 after 30 mins by ESI-MS analysis; conditions: read-out: Kd(app); procedure, shortened: as §2
[19] = Binding affinity to Escherichia coli H69-UUU RNA at 4- charge state at pH 7 after 30 mins by ESI-MS analysis; conditions: read-out: Kd(app); procedure, shortened: as §2
[20] = Selectivity ratio of apparent Kd for human H69 RNA at pH 7 to apparent Kd for wild type Escherichia coli H69 RNA at pH 7; procedure, shortened: as §4
[21] = Binding affinity to Escherichia coli A-site 16s rRNA at pH 7 after 30 mins by ESI-MS analysis; conditions: read-out: Kd(app); procedure, shortened: as §2
[22] = Binding affinity to Escherichia coli H69-UUU RNA at 4- charge state at pH 5.2 after 30 mins by ESI-MS analysis; conditions: read-out: Kd(app); procedure, shortened: as §2
Escherichia coli [23] = assay: Selectivity ratio of Kd for Escherichia coli H69-UUU RNA to Kd for wild type Escherichia coli H69 RNA

## H-NQVANHQ-OH
Homo sapiens [1]
  Activity: inactive
Homo sapiens [2]
  Activity: inactive
Escherichia coli [3]
  Activity: Active
Escherichia coli [4]
  Activity: Active

## H-STYTSVS-OH
Homo sapiens [1]
  Activity: Active
Escherichia coli [3]
  Activity: Active
Escherichia coli [4]
  Activity: Active

## H-NQVANHQ-NH2
[5]
  Kd: 34 µM
Escherichia coli [6]
  Ratio: 1.6
[7]
  Kd: 33 µM
[8]
  Kd: 28 µM
Escherichia coli [9]
  Selectivity ratio: 2.3
Escherichia coli [10]
  Selectivity ratio: 2.3
Escherichia coli [11]
  Selectivity ratio: 1.6
[12]
  Kd: 28 µM
Escherichia coli [13]
  Ratio: 2.8
[14]
  Kd: 28 µM
Escherichia coli [15]
  Selectivity ratio: 3
Escherichia coli [16]
  Selectivity ratio: 4
Escherichia coli [17]
  Selectivity ratio: 2.3
[18]
  Kd: 50 µM
[19]
  Kd: 19 µM
[20]
  Selectivity ratio: 4
[21]
  Kd: 49 µM
[22]
  Kd: 31 µM

## NC[C@@H]1O[C@H](O[C@H]2[C@@H](O)[C@H](O[C@@H]3[C@@H](O)[C@H](N)C[C@H](N)[C@H]3O[C@H]3O[C@H](CO)[C@@H](O)[C@H](O)[C@H]3N)O[C@@H]2CO)[C@H](N)[C@@H](O)[C@@H]1O
Escherichia coli [23]
  Selectivity ratio: 2

— ChEMBL document CHEMBL2331302, “Selection of heptapeptides that bind helix 69 of bacterial 23S ribosomal RNA” (Bioorg Med Chem, 2013)
